Test results as given in ChEMBL document CHEMBL3044620, “Cinnamic acid inhibits growth but stimulates production of pathogenesis factors by in vitro cultures of Fusarium oxysporum f.sp. niveum” (2008).

Tests used:
[1] = test system: Fusarium oxysporum f. sp. niveum; assay: Stimulation of cellulase activity in Fusarium oxysporum f. sp. niveum at 1600 mg/L measured 7 days post compound treatment by DNS method; type: functional
[2] = test system: Fusarium oxysporum f. sp. niveum; assay: Stimulation of proteinase activity in Fusarium oxysporum f. sp. niveum at 1600 mg/L measured 7 days post compound treatment; type: functional
Neurospora crassa = assay: Growth inhibition of Neurospora crassa assessed as inhibition of mycelial growth at 200 mg/L; type: functional; details: read-out: GI
[3] = test system: Fusarium oxysporum f. sp. niveum; assay: Growth inhibition of Fusarium oxysporum f. sp. niveum assessed as inhibition of mycelium dry weight at 1600 mg/L measured 7 days post compound treatment; type: functional; details: 168 h
Method in brief: (§1)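 Strain NJAUS-1 was grown in 30 mL potato dextrose broth (pH 4.5, HCl), inoculated with a 5 mm plug from a 7-day PDA culture. Flasks were shaken at 170 rpm, 28 °C, for 7 days. Mycelium was filtered and dried at 80 °C for 12 h to constant dry weight. Cinnamic acid was tested at 200–1600 mg L-1; controls received sterile water. Three replicates, mean ± SE.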

[4] = test system: Fusarium oxysporum f. sp. niveum; assay: Stimulation of amylase activity in Fusarium oxysporum f. sp. niveum at 1600 mg/L measured 7 days post compound treatment by DNS method (reference value: 3.7 +/- 0.5 umol/min/ml); type: functional
[5] = test system: Fusarium oxysporum f. sp. niveum; assay: Stimulation of amylase activity in Fusarium oxysporum f. sp. niveum at 400 mg/L measured 7 days post compound treatment by DNS method (reference value: 3.7 +/- 0.5 umol/min/ml); type: functional
[6] = test system: Fusarium oxysporum f. sp. niveum; assay: Stimulation of cellulase activity in Fusarium oxysporum f. sp. niveum at 1600 mg/L measured 7 days post compound treatment by DNS method (reference value: 0.03 +/- 0.1 umol/min/ml); type: functional
[7] = test system: Fusarium oxysporum f. sp. niveum; assay: Stimulation of proteinase activity in Fusarium oxysporum f. sp. niveum at 1600 mg/L measured 7 days post compound treatment (reference value: 0.42 +/- 0.2 U//min/ml); type: functional
[8] = test system: Fusarium oxysporum f. sp. niveum; assay: Stimulation of pectinase activity in Fusarium oxysporum f. sp. niveum at 1600 mg/L measured 7 days post compound treatment by DNS method (reference value: 0.01 +/- 0.0 U//ml/min); type: functional
[9] = test system: Fusarium oxysporum f. sp. niveum; assay: Stimulation of mycotoxin production in Fusarium oxysporum f. sp. niveum at 1600 mg/L measured 7 days post compound treatment by spectrophotometry (reference value: 26.9 +/- 4.9 ug/mL); type: functional
[10] = test system: Fusarium oxysporum f. sp. niveum; assay: Growth inhibition of Fusarium oxysporum f. sp. niveum assessed as reduction in sporulation measured 7 days post compound treatment; type: functional, organism-based
Method in brief: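 FON was grown 7 days in modified Bilay and Joffe's medium (4.0 g sodium carboxymethyl cellulose, pH 4) with cinnamic acid at 200–1600 mg L-1 or a water control. Broth was diluted 10-5–10-7, and 0.1 mL was spread on PDA and incubated in the dark at 28 °C for 4 days. Colonies were counted and converted to conidia per culture. Three replicates, mean ± SE.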

[11] = test system: Fusarium oxysporum f. sp. niveum; assay: Growth inhibition of Fusarium oxysporum f. sp. niveum assessed as reduction in conidial germination measured […]; type: functional, organism-based
Method in brief: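 Conidia came from a 7-day liquid culture (28 °C), collected by filtration and diluted in sterile water. 0.1 mL was spread on 2% water agar plates containing cinnamic acid (200–1600 mg L-1; water control) and incubated at 28 °C for 3 days. Colonies were counted daily. Three replicate plates per treatment.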

[12] = test system: Fusarium oxysporum f. sp. niveum; assay: Growth inhibition of Fusarium oxysporum f. sp. niveum assessed as colony diameter at 1600 mg/L measured 7 days post compound treatment (reference value: 7.0 +/- 0.63 cm); type: functional
[13] = test system: Fusarium oxysporum f. sp. niveum; assay: Growth inhibition of Fusarium oxysporum f. sp. niveum assessed as reduction in hyphal growth measured 7 days post compound treatment; type: functional, organism-based
[14] = test system: Fusarium oxysporum f. sp. niveum; assay: Growth inhibition of Fusarium oxysporum f. sp. niveum assessed as mycelium dry weight at 1600 mg/L measured 7 days post compound treatment (reference value: 0.22 +/- 0.01 g); type: functional; method in brief: as §1
[15] = test system: Fusarium oxysporum f. sp. niveum; assay: Stimulation of proteinase activity in Fusarium oxysporum f. sp. niveum at 1600 mg/L measured 7 days post compound treatment by Tseng and Mount method

Compound O=C(O)/C=C/c1ccccc1 [CINNAMIC ACID] has an Activity [1] of 2006%, an Activity [2] of 760% and an inhibition of growth at 200 µg/mL (Neurospora crassa) of 94%. For the same compound, the inhibition at 1600 µg/mL [3] was 63.3%, the Activity [4] was 4.6 µmol/min/mL and the Activity [5] was 5.2 µmol/min/mL. The Activity [6] was 0.33 µmol/min/mL, the Activity [7] was 3.21 U/min/ml and the Activity [8] was 0.052 U/ml/min. The Activity [9] was 13.25 µg/mL, the “growth inhibition (GI)” value [10] was “Dose-dependent effect” and the “growth inhibition (GI)” value [11] was “Dose-dependent effect”. For the same compound, the Activity [12] was 0 cm, the “growth inhibition (GI)” value [13] was “Dose-dependent effect” and the Activity [14] was 0.08 g. It also gave an Activity [15] of 760%.
